Laboratory results: ChEMBL document CHEMBL1914452, “Arene- and quinoline-sulfonamides as novel 5-HT7 receptor ligands” (Bioorg Med Chem, 2011)

How the values were obtained:
[1] = biological target: T1, 5-hydroxytryptamine receptor 1A (Rattus norvegicus, UniProt P19327); assay: Displacement of [3H]-8-OH-DPAT from 5-HT1A receptor in rat hippocampus by liquid scintillation counting; format: tissue-based
T1 sequence (P19327 whole entry): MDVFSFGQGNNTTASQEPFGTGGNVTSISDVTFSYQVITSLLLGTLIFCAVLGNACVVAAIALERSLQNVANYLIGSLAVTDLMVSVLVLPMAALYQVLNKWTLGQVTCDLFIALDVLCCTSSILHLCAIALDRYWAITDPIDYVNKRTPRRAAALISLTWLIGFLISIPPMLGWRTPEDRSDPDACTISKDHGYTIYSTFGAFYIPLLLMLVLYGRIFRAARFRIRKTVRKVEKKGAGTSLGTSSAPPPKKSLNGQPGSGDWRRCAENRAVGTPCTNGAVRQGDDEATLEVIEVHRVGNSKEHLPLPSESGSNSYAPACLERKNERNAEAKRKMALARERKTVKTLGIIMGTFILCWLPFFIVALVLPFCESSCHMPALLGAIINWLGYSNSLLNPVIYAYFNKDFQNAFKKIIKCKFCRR
Outline: (§1)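 Competition binding with 7–9 compound concentrations, each run in triplicate. 5-HT1A, 5-HT2A and α1 sites were native. 5-HT6 used [3H]-LSD and 5-HT7 used [3H]-5-CT, both on cloned human receptors stably expressed in HEK293 cells. After incubation, samples were vacuum-filtered through GF/B filters and washed with ice-cold buffer. Bound radioactivity was counted by liquid scintillation.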

[2] = biological target: T2, 5-hydroxytryptamine receptor 7 (Homo sapiens, UniProt P34969); assay: Displacement of [3H]-5-CT from human 5-HT7 receptor expressed in HEK293 cells after 1 hr by liquid scintillation counting; format: cell-based; outline: as §1
T2 sequence (P34969 whole entry): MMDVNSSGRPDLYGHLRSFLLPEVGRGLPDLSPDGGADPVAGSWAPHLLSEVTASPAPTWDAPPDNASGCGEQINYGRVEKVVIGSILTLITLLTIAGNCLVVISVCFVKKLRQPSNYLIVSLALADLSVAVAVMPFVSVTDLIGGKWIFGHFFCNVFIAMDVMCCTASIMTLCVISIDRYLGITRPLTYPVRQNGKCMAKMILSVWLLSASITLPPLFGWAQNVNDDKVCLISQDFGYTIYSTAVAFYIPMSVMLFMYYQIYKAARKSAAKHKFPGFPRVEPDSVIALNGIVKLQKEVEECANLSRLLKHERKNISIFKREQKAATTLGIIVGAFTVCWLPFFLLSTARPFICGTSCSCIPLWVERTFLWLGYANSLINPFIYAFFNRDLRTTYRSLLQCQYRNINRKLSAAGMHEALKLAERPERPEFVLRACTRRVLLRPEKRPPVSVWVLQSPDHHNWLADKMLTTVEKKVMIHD

HEK293 = assay: Selectivity ratio of Ki for 5-HT1A receptor in rat hippocampus to Ki for human 5-HT7 receptor expressed in HEK293 cells; format: cell-based
[3] = biological target: 5-hydroxytryptamine receptor 2A (Rattus norvegicus, UniProt P14842); assay: Displacement of [3H]-ketanserin from 5-HT2A receptor in rat cortex by liquid scintillation counting; outline: as §1
Sequence of 5-hydroxytryptamine receptor 2A (P14842 whole entry): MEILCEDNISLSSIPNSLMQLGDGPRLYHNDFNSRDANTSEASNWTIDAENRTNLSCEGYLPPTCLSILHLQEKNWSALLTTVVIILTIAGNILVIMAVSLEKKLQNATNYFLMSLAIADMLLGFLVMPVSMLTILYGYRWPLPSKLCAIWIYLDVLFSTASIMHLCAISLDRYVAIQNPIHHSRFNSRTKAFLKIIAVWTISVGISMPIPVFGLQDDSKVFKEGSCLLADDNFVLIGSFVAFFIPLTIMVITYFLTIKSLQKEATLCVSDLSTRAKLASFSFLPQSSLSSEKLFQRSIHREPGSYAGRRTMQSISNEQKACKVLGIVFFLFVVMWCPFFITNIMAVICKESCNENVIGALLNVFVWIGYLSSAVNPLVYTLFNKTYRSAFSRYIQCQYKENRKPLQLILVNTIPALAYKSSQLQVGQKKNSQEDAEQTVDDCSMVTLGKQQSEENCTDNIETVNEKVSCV

[4] = biological target: 5-hydroxytryptamine receptor 6 (Homo sapiens, UniProt P50406); assay: Displacement of [3H]-LSD from human 5-HT6 receptor expressed in HEK293 cells after 1 hr by liquid scintillation counting; format: cell-based; outline: as §1
Sequence of 5-hydroxytryptamine receptor 6 (P50406 whole entry): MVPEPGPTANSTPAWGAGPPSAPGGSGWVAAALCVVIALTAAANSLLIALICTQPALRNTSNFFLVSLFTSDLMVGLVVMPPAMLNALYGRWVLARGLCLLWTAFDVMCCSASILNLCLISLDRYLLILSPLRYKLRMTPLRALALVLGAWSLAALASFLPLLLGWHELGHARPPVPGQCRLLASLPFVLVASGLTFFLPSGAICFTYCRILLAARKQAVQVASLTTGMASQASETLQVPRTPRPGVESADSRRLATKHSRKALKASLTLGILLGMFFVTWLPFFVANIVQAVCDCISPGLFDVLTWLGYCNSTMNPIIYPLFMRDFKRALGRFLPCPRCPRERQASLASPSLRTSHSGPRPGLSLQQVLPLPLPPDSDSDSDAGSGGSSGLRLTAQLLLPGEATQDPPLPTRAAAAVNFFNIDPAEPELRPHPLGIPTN

Mus musculus [5] = assay: Antidepressant like activity in Albino Swiss mouse assessed as reduction of immobility time at 5 mg/kg, ip administered 30 mins before test measured during final 4 mins of the 6 mins session by forced swimming test (reference value: 165 +/- 9.6 sec); format: functional; conditions: route intraperitoneal
Mus musculus [6] = assay: Antidepressant like activity in Albino Swiss mouse assessed as reduction of immobility time at 10 mg/kg, ip administered 30 mins before test measured during final 4 mins of the 6 mins session by forced swimming test (reference value: 165 +/- 9.6 sec); format: functional; conditions: route intraperitoneal
Mus musculus [7] = assay: Antidepressant like activity in Albino Swiss mouse assessed as reduction of immobility time at 20 mg/kg, ip administered 30 mins before test measured during final 4 mins of the 6 mins session by forced swimming test (reference value: 165 +/- 9.6 sec); format: functional; conditions: route intraperitoneal
Mus musculus [8] = assay: Antidepressant like activity in Albino Swiss mouse assessed as reduction in immobility time at 10 mg/kg, ip administered 30 mins before test measured during final 4 mins of the 6 mins session by forced swimming test; format: functional; set-up: scale not given: the % may be the effect or the level left; conditions: route intraperitoneal
Mus musculus [9] = assay: Neurotoxicity in Albino Swiss mouse assessed as effect on number of crossings at 10 mg/kg, ip administered 30 mins before test measured for 2 to 6 mins; format: toxicity, organism-based; set-up: dose 10 mg/kg, route intraperitoneal; conditions: in vivo
Outline: (§2)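 Spontaneous locomotor activity in mice, recorded over 2–6 min (the swim-test observation window) or over a 30-min session. Drug was suspended in 1% aqueous Tween 80 and given ip at 10 ml/kg, 30 min beforehand, with vehicle-injected controls. Tests ran blind during the light phase (09.00–14.00 h), using 7–10 animals per dose, each used once.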

Mus musculus [10] = assay: Neurotoxicity in Albino Swiss mouse assessed as effect on number of crossings at 10 mg/kg, ip administered 30 mins before test measured for 30 mins; format: toxicity, organism-based; set-up: dose 10 mg/kg, route intraperitoneal; conditions: in vivo, 0.5 h; outline: as §2
[11] = biological target: T3, Adrenergic receptor alpha-1 (Rattus norvegicus, UniProt P15823+P23944+P43140); assay: Displacement of [3H]-prazosin from alpha 1 receptor in rat cortex by liquid scintillation counting; outline: as §1
T3 sequence (P15823 whole entry): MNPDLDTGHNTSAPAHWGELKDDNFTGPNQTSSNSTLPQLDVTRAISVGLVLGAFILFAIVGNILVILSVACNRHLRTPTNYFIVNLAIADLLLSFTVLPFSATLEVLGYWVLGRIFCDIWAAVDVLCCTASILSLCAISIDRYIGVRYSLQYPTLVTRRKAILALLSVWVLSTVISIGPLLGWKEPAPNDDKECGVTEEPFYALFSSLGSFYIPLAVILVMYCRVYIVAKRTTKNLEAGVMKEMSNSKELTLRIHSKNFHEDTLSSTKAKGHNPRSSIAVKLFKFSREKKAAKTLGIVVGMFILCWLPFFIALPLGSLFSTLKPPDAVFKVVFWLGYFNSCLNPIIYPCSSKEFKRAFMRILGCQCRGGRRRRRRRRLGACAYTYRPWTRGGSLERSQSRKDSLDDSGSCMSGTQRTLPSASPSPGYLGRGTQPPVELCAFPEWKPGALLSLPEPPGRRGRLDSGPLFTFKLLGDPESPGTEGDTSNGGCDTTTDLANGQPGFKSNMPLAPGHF
T3 sequence (P23944 whole entry): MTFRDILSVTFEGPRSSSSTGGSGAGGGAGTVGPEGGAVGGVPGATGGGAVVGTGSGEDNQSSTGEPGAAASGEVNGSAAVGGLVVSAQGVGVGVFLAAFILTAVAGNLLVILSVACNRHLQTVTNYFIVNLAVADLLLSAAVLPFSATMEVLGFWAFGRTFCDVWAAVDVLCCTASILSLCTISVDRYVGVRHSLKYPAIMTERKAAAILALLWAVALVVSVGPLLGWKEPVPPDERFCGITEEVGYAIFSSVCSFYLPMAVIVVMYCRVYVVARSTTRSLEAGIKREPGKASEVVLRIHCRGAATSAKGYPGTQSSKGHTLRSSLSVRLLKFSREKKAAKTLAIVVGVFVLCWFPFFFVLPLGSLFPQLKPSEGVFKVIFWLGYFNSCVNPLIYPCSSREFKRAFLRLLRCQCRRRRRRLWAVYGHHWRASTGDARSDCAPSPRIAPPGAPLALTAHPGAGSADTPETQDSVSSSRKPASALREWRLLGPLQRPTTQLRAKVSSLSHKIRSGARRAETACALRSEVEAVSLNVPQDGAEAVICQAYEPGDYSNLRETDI
T3 sequence (P43140 whole entry): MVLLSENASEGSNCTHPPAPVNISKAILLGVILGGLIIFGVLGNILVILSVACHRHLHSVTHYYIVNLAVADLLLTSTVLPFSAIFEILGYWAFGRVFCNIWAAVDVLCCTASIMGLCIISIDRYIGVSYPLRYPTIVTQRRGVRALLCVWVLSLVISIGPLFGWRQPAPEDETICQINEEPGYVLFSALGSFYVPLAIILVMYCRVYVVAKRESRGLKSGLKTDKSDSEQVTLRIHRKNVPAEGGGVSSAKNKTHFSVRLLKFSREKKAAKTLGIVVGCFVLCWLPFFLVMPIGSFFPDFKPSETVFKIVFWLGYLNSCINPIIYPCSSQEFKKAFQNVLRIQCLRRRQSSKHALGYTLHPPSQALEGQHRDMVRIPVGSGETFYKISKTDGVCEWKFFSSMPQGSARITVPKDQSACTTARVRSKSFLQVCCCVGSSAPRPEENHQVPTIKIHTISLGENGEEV

[12] = biological target: T2, 5-hydroxytryptamine receptor 7; assay: Antagonist activity at human 5-HT7 receptor expressed in CHO cells assessed as inhibition of serotonin-induced intracellular cAMP accumulation preincubated for 20 mins measured after 10 mins by radioimmunoassay; format: functional, cell-based

Structure (SMILES)	Ki [1]	Ki [2]	Ki [3]	Ki [4]	Ratio Ki (HEK293)	other results
O=S(=O)(NCCCCN1CCc2sccc2C1)c1cnc2ccccc2c1	986 nM	506 nM	1080 nM	17400 nM	1.9	–
O=S(=O)(NCCCCN1CCc2ccccc2C1)c1cnc2ccccc2c1	305 nM	228 nM	590 nM	8640 nM	1.3	–
O=S(=O)(NCCCCN1CCC2CCCCC2C1)c1cccc2cccnc12 (centres undefined)	3570 nM	1260 nM	–	–	2.8	–
NCCCN(CCN1CCc2ccccc2C1)S(=O)(=O)c1ccccc1	–	3010 nM	–	–	–	–
O=S(=O)(NCCCN1CCC2CCCCC2C1)c1ccc2ncccc2c1 (centres undefined)	4310 nM	1420 nM	–	–	3	–
O=S(=O)(NCCN1CCc2ccccc2C1)c1ccccc1	–	773 nM	–	–	–	–
O=S(=O)(NCCCN1CCc2ccccc2C1)c1ccccc1	–	270 nM	–	–	–	–
CC1CCN(CC[C@H]2CCCN2S(=O)(=O)c2cccc(O)c2)CC1	–	–	–	–	–	Time (Mus musculus [5]): 136.1 s; Time (Mus musculus [6]): 110.8 s; Time (Mus musculus [7]): 139.3 s; Activity (Mus musculus [8]): 33%; Activity (Mus musculus [9]): Non-toxic; Activity (Mus musculus [10]): Non-toxic
O=S(=O)(NCCCCN1CCc2sccc2C1)c1ccc2cccnc2c1	483 nM	334 nM	2650 nM	17500 nM	1.4	–
NCCCN(CCCCN1CCc2ccccc2C1)S(=O)(=O)c1ccccc1	–	235 nM	–	–	–	–
COc1cccc2c1CCN(CCCNS(=O)(=O)c1cccc3ccccc13)C2	–	360 nM	–	–	–	–
O=S(=O)(NCCCCN1CCc2ccccc2C1)c1cccc2ccccc12	–	296 nM	–	–	–	–
NCCN(CCCN1CCc2ccccc2C1)S(=O)(=O)c1ccccc1	–	267 nM	–	–	–	–
O=S(=O)(NCCCCN1CCC2CCCCC2C1)c1cnc2ccccc2c1 (centres undefined)	1450 nM	995 nM	–	–	1.5	–
NCCCN(CCCN1CCc2ccccc2C1)S(=O)(=O)c1ccccc1	–	335 nM	–	–	–	–

More lines, main results first:

Ki [1]	Ki [2]	Ki [3]	Ki [4]	Structure (SMILES)	Ratio Ki (HEK293)	other results
21 nM	41 nM	–	–	CCN(CCCCN1CCN(c2ccccc2OC)CC1)S(=O)(=O)c1ccc2ncccc2c1	0.5	–
–	78 nM	–	–	O=S(=O)(NCCN1CCc2ccccc2C1)c1ccc2ccccc2c1	–	–
–	19 nM	–	–	CCN(CCCN1CCN(c2ccccc2OC)CC1)S(=O)(=O)c1ccc(C)cc1	–	–
25 nM	29 nM	1320 nM	1920 nM	CCN(CCCN1CCN(c2ccccc2OC)CC1)S(=O)(=O)c1ccc2ncccc2c1	0.9	–
40 nM	132 nM	–	–	COc1ccccc1N1CCN(CCCCNS(=O)(=O)c2ccc3ncccc3c2)CC1	0.3	–
–	94 nM	–	–	O=S(=O)(NCCCCN1CCc2ccccc2C1)c1ccccc1	–	–
9.3 nM	38 nM	–	–	CCN(CCCCN1CCN(c2ccccc2OC)CC1)S(=O)(=O)c1cnc2ccccc2c1	0.2	–
18 nM	156 nM	825 nM	2840 nM	COc1ccccc1N1CCN(CCCNS(=O)(=O)c2ccc3ncccc3c2)CC1	0.1	–
–	64 nM	–	–	O=S(=O)(NCCCCN1CCc2ccccc2C1)c1ccc2ccccc2c1	–	–
271 nM	88 nM	4180 nM	1460 nM	O=S(=O)(NCCCCN1CCc2ccccc2C1)c1cccc2cccnc12	3	–
233 nM	224 nM	1520 nM	8250 nM	O=S(=O)(NCCCCN1CCc2ccccc2C1)c1ccc2ncccc2c1	1	–
30 nM	37 nM	–	–	CCN(CCCCN1CCN(c2ccccc2OC)CC1)S(=O)(=O)c1cccc2cccnc12	0.8	–
325 nM	187 nM	5090 nM	14500 nM	CCN(CCCCN1CCC2CCCCC2C1)S(=O)(=O)c1cnc2ccccc2c1 (centres undefined)	1.7	–
53 nM	55 nM	–	–	COc1ccccc1N1CCN(CCCCNS(=O)(=O)c2cccc3cccnc23)CC1	0.9	–
1100 nM	13 nM	6280 nM	1950 nM	CCN(CCCCN1CCC2CCCCC2C1)S(=O)(=O)c1cccc2cccnc12 (centres undefined)	84.5	Ki [11]: 155 nM; Kb [12]: 140 nM; Time (Mus musculus [5]): 155.2 s; Time (Mus musculus [6]): 128.1 s; Time (Mus musculus [7]): 182.3 s; Activity (Mus musculus [8]): 22%; Activity (Mus musculus [9]): Non-toxic; Activity (Mus musculus [10]): Non-toxic
–	80 nM	–	–	O=S(=O)(NCCCN1CCc2ccccc2C1)c1ccc2ccccc2c1	–	–
313 nM	33 nM	1790 nM	4590 nM	CCN(CCCCCN1CCC2CCCCC2C1)S(=O)(=O)c1cccc2cccnc12 (centres undefined)	9.5	Ki [11]: 92 nM; Kb [12]: 1300 nM; Time (Mus musculus [5]): 144.8 s; Time (Mus musculus [6]): 158.6 s; Time (Mus musculus [7]): 181.2 s
3.7 nM	79 nM	–	–	COc1ccccc1N1CCN(CCCCNS(=O)(=O)c2cnc3ccccc3c2)CC1	0.05	–
37 nM	90 nM	2160 nM	1640 nM	COc1ccccc1N1CCN(CCCNS(=O)(=O)c2cccc3cccnc23)CC1	0.4	–
